Source: PubChem BioAssay
Diaphorase inh – diaphorase inhibition or chemical oxidation counter-screen; diaphorase resazurin-to-resorufin fluorescence, NADH, 16 min; bacterial (C. kluyveri) enzyme, not human; inhibition, % at 20 µM; 190,000 compounds, 0.69% hits; AID 1217;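 active means primary screen inhibition at 20 µM above a set limit, cut at about 50% in these data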;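 further: plate controls were DMSO with full reaction for no effect and wells lacking NADH for full effect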
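System: Diaphorase enzyme from Clostridium kluyveri | Amount: Enzyme working solution with 0.14 U/mL diaphorase | Benchmarks: No-NADH positive control and DMSO neutral control | Signal: Fluorescence of resorufin formed from resazurin, Ex 544/Em 590 nm | Schedule: 16-min room-temperature incubation before reading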
WT yeast gro inh – growth inhibition of WT yeast, mitochondrial fusion screen; mitochondrial fusion phenotypic screen, WT strain; inhibition, % at 10 µM; 190,000 compounds, 2.1% hits; in the data active means inhibition above about 58%; tested in S. cerevisiae
KCC2 mod – KCC2 (human) Cl- transport modulation; B-score of Tl+ flux slope (higher = more flux/activation; lower = inhibition) at 10 µM; 190,000 compounds, 2.2% hits; KCC2 cells, thallium flux FluoZin-2 fluorescence;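 active means thallium flux slope and its plate-corrected score both differing from the plate sample mean at a set confidence after two filtering rounds, in either direction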;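 further: slope of fluorescence scaled to starting intensity during 10 to 20 s after thallium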
Lmaj promast – Leishmania major promastigote growth inhibition. Leishmania major promastigotes, resazurin fluorescence viability. inhibition, % at 10 µM. 200,000 compounds, 9% hits. AID 1063; in the data active means inhibition above about 50%;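 further: promastigotes grown with compound for 44 hours at 28 °C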
ROMK primary – modulators of human ROMK potassium channel; P48048; Tet-inducible ROMK, thallium flux fluorescence; actives lie on both sides; B-score at 10 µM; 130,000 compounds, 2% hits;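 active means signal ratio slope over the read window, or its plate-corrected B-score, at least 3 SD from the plate mean, either direction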;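 further: B-score of the F/F0 ratio slope over 7 to 12 s after thallium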
Target sequence (P48048 whole entry, looked up): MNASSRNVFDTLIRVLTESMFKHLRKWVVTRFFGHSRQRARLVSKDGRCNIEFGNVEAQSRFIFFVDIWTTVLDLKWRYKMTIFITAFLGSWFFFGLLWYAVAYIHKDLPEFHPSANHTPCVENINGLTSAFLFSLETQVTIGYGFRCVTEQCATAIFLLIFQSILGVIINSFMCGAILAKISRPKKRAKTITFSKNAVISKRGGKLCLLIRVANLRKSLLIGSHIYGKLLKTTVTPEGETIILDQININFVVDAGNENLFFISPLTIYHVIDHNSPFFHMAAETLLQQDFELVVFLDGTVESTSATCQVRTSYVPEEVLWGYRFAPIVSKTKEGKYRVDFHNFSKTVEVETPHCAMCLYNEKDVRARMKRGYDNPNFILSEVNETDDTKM
Diaphorase act – counter-screen for diaphorase-based assays: diaphorase activators and chemical reducers. Diaphorase/resazurin coupled assay, resorufin fluorescence, 16 min; stronger effect = higher value; 1 = vehicle wells, 0 = NADH-free wells. activation factor at 20 µM. 190,000 compounds, 0.005% hits;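 active means diaphorase activity raised at least twofold by the compound at 20 µM; inactive means activation factor below 2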
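Test system: Clostridium kluyveri diaphorase, purified enzyme; input: enzyme 0.07 U/mL final; buffer or medium: 50 mM HEPES pH 7.4 with 4.542 mM MgCl2, 0.005% Tween 20; also added: 0.114 mM NADH and 0.1 mM resazurin, final amounts; schedule: 16 min enzyme reaction, ambient temperature; technique: fluorescence of resorufin, 544 nm excitation, 590 nm emission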
* marks the source's active call; other numbers are inactive results; . = no result given. Hits are enriched below; roughly 12% of the tested compounds scored in any of these assays.

SMILES | Diaphorase inh | WT yeast gro inh | KCC2 mod | Lmaj promast | ROMK primary | Diaphorase act
O=C(CSc1nc2ccccc2c(=O)n1-c1ccccc1)NCc1ccco1 | 5 | 6 | . | 61* | . | 1
CCn1c(-c2ccccc2O)n[nH]c1=S | 27 | 4 | -0.013 | -2 | . | 0.7
Cc1cc(Cl)ccc1Oc1ncc(CN2CCN(c3ccccc3)CC2)s1 | 19 | 64* | 0.47 | -6 | 0.54 | 0.8
Cc1cccc(C)c1NC(=S)NCCSc1ccc(Cl)cc1 | 17 | 80* | -0.59 | 37 | -0.12 | 0.8
Cc1ccc(NC(=O)CSc2nc3ccccc3c(=O)n2CCCC(=O)NCCCN2CCOCC2)cc1C | -6 | 5 | -0.97 | 3 | -1.4 | 1.1
Cc1ccc(C2=NN(C(=O)CCl)C(c3cccs3)C2)o1 (stereo not given) | 18 | -26 | -0.015 | 90* | . | 0.8
CC(=O)C1=C(O)C(=O)N(c2ccc(Br)cn2)C1c1ccc(F)cc1 (stereo not given) | -10 | -9 | -1.8 | -4 | -1.7 | 1.1
COC(=O)c1[nH]c2cccc(Cl)c2c1NC(=O)CN(C)C1CCCCC1 | 10 | 61* | -0.0035 | -1 | -0.51 | 0.9
CC(C)(C)C1CCC2(CC1)NC(=S)N(c1ccccc1)N2 (stereo not given) | 7 | 41 | -0.66 | 58* | 0.23 | 0.9
COc1ccccc1OCCSc1nnc(C)n1-c1ccccc1 | 12 | -5 | -0.54 | 73* | 0.72 | 0.9
O=C(Nc1ccc(Cl)c(Cl)c1)O/N=C/c1ccncc1 | 1 | 74* | -0.0031 | 17 | . | 1
O=C(O)c1ccc(N2CCS(=O)(=O)CC2)cc1 | 2 | -16 | 0.27 | -3 | 0.11 | 1
COc1ccc(OC)c(NC(=O)C2COc3ccccc3O2)c1 (stereo not given) | 3 | 17 | -0.095 | 2 | . | 1
O=[N+]([O-])c1cc([N+](=O)[O-])c2cccnc2c1Oc1ccccc1O | 60* | -12 | -1.8 | 1 | . | 0.4
COC(=O)c1ccc(NC(=O)Cc2ccccc2)cc1 | 2 | 44 | -0.0018 | 76* | . | 1
O=C(NN1C(=O)c2ccccc2NC1c1ccc([N+](=O)[O-])o1)c1ccc(Br)cc1 (stereo not given) | 11 | -1 | -1.4 | 95* | -0.18 | 0.9
COc1ccc2cc(CN(C(=O)Nc3ccccc3OC)C3CCCC3)c(=O)[nH]c2c1 | 24 | 3 | 0.31 | 53* | . | 0.8
N/C(=N\OC(=O)c1cc(-c2ccccc2)nc2ccccc12)c1ccccn1 | 13 | 66* | -0.066 | -1 | 0.24 | 0.9
O=C(NCc1ccco1)c1cccc(S(=O)(=O)N2CCCCC2)c1 | 5 | 18 | 0.75 | 13 | -0.96 | 0.9
Cc1ccc(-c2nc3cccnc3s2)cc1NS(=O)(=O)c1ccc2c(c1)OCCO2 | 5 | 49 | -0.37 | 30 | . | 1
CCc1ccc(C(=O)/C=C/c2ccc([N+](=O)[O-])o2)cc1 | 22 | 60* | . | 100* | -1.5 | 0.8
O=C(Nc1ccccc1)N1CCN(Cc2ccc(Cl)cc2)CC1 | 15 | 8 | -0.74 | 15 | . | 0.8
CCOC(=O)c1ccc(Oc2nc(NC(C)(C)C)nc(N(C)C)n2)cc1 | 3 | 65* | . | 17 | 1.7 | 1
Cc1ccccc1NC(=S)N(CCCN1CCCCC1)Cc1ccco1 | 7 | 4 | 0.43 | -2 | -1.1 | 0.9
Cc1sc2ncnc(N3CCN(c4ncccn4)CC3)c2c1C | 34 | 53 | . | 1 | -1.5 | 0.7
SMILES | Diaphorase inh | WT yeast gro inh | KCC2 mod | Lmaj promast | ROMK primary | Diaphorase act
Nc1cc(=O)[nH]n1C1CCCC1 | -10 | -17 | 0.96 | -14 | 0.026 | 1.1
N/C(Cc1ccc(Cl)c(Cl)c1)=N\OC(=O)c1ccc(Br)o1 | . | . | -0.0065 | . | . | .
CCOC(=O)N1CCC(N(CCN(C)C)C(=S)Nc2cc(C)cc(C)c2)CC1 | 8 | 5 | 1.5 | -3 | . | 0.9
COc1ccc(N(CC(=O)Nc2cccc(N(C)S(C)(=O)=O)c2)S(=O)(=O)c2ccc(F)cc2)cc1 | . | . | -0.37 | . | . | .
O=C(Cn1nnc(-c2ccc(CN3CCOCC3)cc2)n1)N(c1ccccc1)c1ccccc1 | 17 | 2 | -0.098 | 70* | . | 0.8
COc1cccc2cc(C(=O)NNC(=O)c3ccc(Br)cc3)c(=O)oc12 | -13 | 10 | -0.22 | -8 | 1.1 | 1.1
